Source: ChEMBL document CHEMBL2021764, “2-Aminothiophenes as building blocks in heterocyclic synthesis: synthesis and antimicrobial evaluation of a new class of pyrido[1,2-a]thieno[3,2-e]pyrimidine, quinoline and pyridin-2-one derivatives” (2012)

Tests used:
Assay type in all cases: functional
[1] = system: Saccharomyces cerevisiae; test: Antifungal activity against Saccharomyces cerevisiae 156250 at 1 mg/ml after 48 hrs by agar-well diffusion technique; settings: Saccharomyces cerevisiae, 156250, 48 h; read-out: DIZ
Method in brief: (§1)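 Yeast (0.1 ml) was spread on potato dextrose agar, and 4 mm wells were cut with a sterile cork borer. Wells were loaded with test chemical at a final 1 mg ml^-1, then incubated at 25 °C for 48 h. Inhibition zones around the wells were measured, averaged over 3 replicas.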

[2] = system: Staphylococcus aureus; test: Antibacterial activity against Staphylococcus aureus 155554A at 1 mg/ml after 24 hrs by agar-well diffusion technique; settings: read-out: DIZ
Method in brief: (§2)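 Each bacterial strain (0.1 ml) was spread on nutrient agar, and 4 mm wells were cut with a sterile cork borer. Wells were loaded with test chemical at a final 1 mg ml^-1, then incubated at 37 °C for 24 h. Inhibition zone diameters around the wells were measured, averaged over 3 replicas.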

[3] = system: Bacillus subtilis; test: Antibacterial activity against Bacillus subtilis 154921 at 1 mg/ml after 24 hrs by agar-well diffusion technique; settings: Bacillus subtilis, 154921, 24 h; read-out: DIZ; method in brief: as §2
[4] = system: Escherichia coli; test: Antibacterial activity against Escherichia coli 124300 at 1 mg/ml after 24 hrs by agar-well diffusion technique; settings: Escherichia coli, 124300, 24 h; read-out: DIZ; method in brief: as §2
[5] = system: Serratia marcescens; test: Antibacterial activity against Serratia marcescens 155449 at 1 mg/ml after 24 hrs by agar-well diffusion technique; settings: Serratia marcescens, 155449, 24 h; read-out: DIZ; method in brief: as §2
[6] = system: Candida albicans; test: Antifungal activity against Candida albicans 155965 at 1 mg/ml after 48 hrs by agar-well diffusion technique; settings: Candida albicans, 155965, 48 h; read-out: DIZ; method in brief: as §1
[7] = system: Pseudomonas aeruginosa; test: Antibacterial activity against Pseudomonas aeruginosa 155250A at 1 mg/ml after 24 hrs by agar-well diffusion technique; settings: read-out: DIZ; method in brief: as §2

Compound	zone of inhibition at 1000 µg/mL [1] [mm]	zone of inhibition at 1000 µg/mL [2] [mm]	zone of inhibition at 1000 µg/mL [3] [mm]	zone of inhibition at 1000 µg/mL [4] [mm]	zone of inhibition at 1000 µg/mL [5] [mm]	zone of inhibition at 1000 µg/mL [6] [mm]	zone of inhibition at 1000 µg/mL [7] [mm]
N#Cc1c(-c2ccc(Cl)cc2)c(C#N)c2[nH]c(=O)c3c(-c4ccccc4)csc3n2c1=N	1.3	0	1.6	4.6	3.3	0	
N#Cc1c(-c2ccc(Cl)cc2)csc1NC(=O)c1cc2ccccc2[nH]c1=O		8	10.5	8			11
N#Cc1c(-c2ccc([N+](=O)[O-])cc2)c(C#N)c2[nH]c(=O)c3c(-c4ccc(Cl)cc4)csc3n2c1=N	1.3	0	4	5.3	4	2.6	6
Cc1ccc(-c2c(C#N)c(=N)n3c([nH]c(=O)c4c(-c5ccccc5)csc43)c2C#N)cc1	0.7	0	2	2.6	3.3	0	6
N#Cc1c(-c2ccccc2)csc1N	16	21	14.6	10.6	11.3	18	10.6
N#Cc1cc(C#N)c2[nH]c(=O)c3c(-c4ccc(Cl)cc4)csc3n2c1=N	0	2.6	6	2	3.3	0	8
CCOC(=O)c1sc2c(c1C)c(=O)[nH]c1c(C#N)c(-c3ccc(Cl)cc3)c(C#N)c(=N)n12	0	0	2	8	4.6	0	6
N#Cc1c(-c2ccccc2)c(C#N)c2[nH]c(=O)c3c(-c4ccc(Cl)cc4)csc3n2c1=N	4	0	2	4	4	0	6
N#CCC(=O)Nc1scc(-c2ccc(Cl)cc2)c1C#N	3	0	4.6	4	1.3	0	4
N#Cc1cc(C#N)c2[nH]c(=O)c3c(-c4ccccc4)csc3n2c1=N	1.3	0	2	4	6.6	2.6	9
Cc1cccc(-c2ccc(C(=O)Nc3scc(-c4ccccc4)c3C#N)c(=O)[nH]2)n1	0	0	0	0	0	0	4
CN(C)/C=C(\C#N)C(=O)Nc1scc(-c2ccc(Cl)cc2)c1C#N	1.3	0	1	4	7	0	4
N#Cc1c(-c2ccccc2)csc1NC(=O)c1cc2ccccc2[nH]c1=O	14	12	11	8.6	6	16	10
N#Cc1c(-c2cccs2)c(C#N)c2[nH]c(=O)c3c(-c4ccccc4)csc3n2c1=N	0	0	3.3	4	0	0	11.3
N#Cc1c(-c2ccc(Cl)cc2)c(C#N)c2[nH]c(=O)c3c(-c4ccc(Cl)cc4)csc3n2c1=N	0.7	0	3.3	4	2.6	0	7
N#CCC(=O)Nc1scc(-c2ccccc2)c1C#N	2.6	0	2	4	2	4	4
COc1ccc(-c2c(C#N)c(=N)n3c([nH]c(=O)c4c(-c5ccccc5)csc43)c2C#N)cc1	0	0	2	3.3	2	0	14
CN(C)c1ccc(/C=C(\C#N)C(=O)Nc2scc(-c3ccccc3)c2C#N)cc1	0	0	0	2	7.3	0	4
CCOC(=O)c1sc(NC(=O)/C(C#N)=N/Nc2ccccc2)c(C#N)c1C	0	14	13	0	2.6	0	6
CN(C)c1ccc(/C=C(\C#N)C(=O)Nc2scc(-c3ccc(Cl)cc3)c2C#N)cc1	0	0	3.6	2	2	0	6
N#Cc1c(-c2ccccc2)csc1NC(=O)c1cn[nH]c1N	2.6	0	2	2.6	0.7	4	6.6
N#Cc1c(-c2ccc(Cl)cc2)csc1NC(=O)c1cn[nH]c1N	4	2	7.3	0	2	6.6	3.3
N#Cc1c(-c2ccc(Cl)cc2)csc1N	7	6.6	11	4	0	2.6	5
N#Cc1c(-c2ccc([N+](=O)[O-])cc2)c(C#N)c2[nH]c(=O)c3c(-c4ccccc4)csc3n2c1=N	0	0	2	4	4.6	0	
CCOC(=O)c1sc(NC(=O)CC#N)c(C#N)c1C	0		7	7		0	
N#Cc1c(-c2ccccc2)c(C#N)c2[nH]c(=O)c3c(-c4ccccc4)csc3n2c1=N	2.6	0	4	6.3	4.6	2	4
Cc1ccc(-c2c(C#N)c(=N)n3c([nH]c(=O)c4c(-c5ccc(Cl)cc5)csc43)c2C#N)cc1	2	0	2	3.3	4	0	6
N#Cc1c(-c2ccccc2)csc1NC(=O)c1ccc(-c2cccs2)[nH]c1=O	2	0	2	2	2	0	4
